What was measured:
[1] = tested on: PDAPP primary cortical neurons; assay: PDAPP neuronal cytotoxicity; format: cell-based, mouse
Method in brief: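 Primary cortical neurons from gestational-day-16 PDAPP (APP V717F) embryos were grown at 15×10^4 cells/well in DMEM/F12 (1:1) with B27. Cells were exposed to test compound for 24 h at 37°C. Viability was read by MTT assay as absorbance at 595 nm.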

[2] = target: T1, Renin recombinant human enzyme (Homo sapiens, UniProt P00797); assay: Renin FRET assay; format: biochemical; conditions: read-out: Renin FRET Assay Absolute IC50; n = 1/2; value (SD)
T1 sequence (P00797 67-406): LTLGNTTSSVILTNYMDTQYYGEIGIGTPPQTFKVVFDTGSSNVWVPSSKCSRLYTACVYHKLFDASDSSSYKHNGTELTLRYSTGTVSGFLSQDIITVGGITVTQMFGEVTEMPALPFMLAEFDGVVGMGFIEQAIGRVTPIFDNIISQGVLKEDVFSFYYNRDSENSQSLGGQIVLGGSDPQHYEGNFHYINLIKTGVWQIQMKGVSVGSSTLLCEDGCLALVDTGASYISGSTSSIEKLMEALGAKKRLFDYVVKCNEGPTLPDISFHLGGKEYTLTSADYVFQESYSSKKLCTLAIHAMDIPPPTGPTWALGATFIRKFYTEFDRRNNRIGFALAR

[3] = tested on: CSF Aβ1–40, Aβ1–42, sAβPPα, sAβPPβ in healthy subjects; assay: Clinical multiple-dose CSF pharmacodynamics; format: in vivo, human
healthy subjects = assay: Clinical safety: adverse events, ECG, laboratory tests; format: in vivo, human
[4] = tested on: Aβ1-x in plasma and CSF of beagle dogs; assay: Pharmacodynamics in cannulated beagle dogs; format: in vivo, dog; conditions: 1.5 mg/kg oral
Method in brief: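 Six male cannulated beagle dogs received a single 1.5 mg/kg oral dose in 1% hydroxyethylcellulose. Plasma was sampled pre-dose and at 0.5–48 h. CSF was sampled 0.5 h pre-dose (baseline) and at 3, 6, 9, 24 and 48 h. Aβ1–x was measured by sandwich ELISA (m266.2 capture, biotinylated 3D6 reporter), averaged across dogs and expressed relative to baseline. Statistics: ANOVA with Tukey post hoc.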

[5] = 1 mg daily for 14 days, 24 h after final dose
[6] = 26 mg daily for 14 days, samples below LLOQ assigned one-half the LLOQ

`COc1cnc(C(=O)Nc2ccc(F)c([C@]34CN(c5ncc(F)cn5)C[C@H]3CSC(N)=N4)c2)cn1` [LY3202626] showed an EC50 ([1]; read-out: EC50 for inducing cytotoxicity in PDAPP neurons, MTT) of over 100 µM, an IC50 ([1]; read-out: PDAPP 1° Neuron Cytotox Relative IC50, n = 1/7) of over 100 µM and an IC50 [2] of over 14 µM. The “decrease in CSF Aβ1–40 from baseline” value [3, 5] was “approximately 50%”, the “decrease in CSF Aβ1–42 from baseline” value [3, 5] was “approximately 50%” and the “lowering of CSF Aβ species, modeling of the clinical data” value ([3]; 12 mg QD) was “at least 90%”. The “increase in CSF sAβPPα from baseline” value ([3]; 26 mg daily for 14 days) was 111%, the “reduction in CSF sAβPPβ from baseline” value ([3]; 26 mg daily for 14 days) was 92.7% and the “reduction in CSF Aβ1–40 from baseline” value [3, 6] was “approximately 94%”. The “reduction in CSF Aβ1–42 from baseline” value [3, 6] was “approximately 94%”, the “decrease in CSF sAβPPβ” value ([3]; multiple doses of 6 mg) was “more than 70%” and the tolerability (healthy subjects; Phase 1 study) was “generally well tolerated”. For the same compound, the “clinical laboratory tests, including liver functions tests” value (healthy subjects; healthy subjects, Phase 1) was “no clinically significant findings”, the “electrocardiograms (including QTc interval), ophthalmologic examinations, alertness and attention” value (healthy subjects; healthy subjects, Phase 1) was “no clinically significant changes” and the “Abnormal dreams: number of adverse events (number of subjects)” value (from here on “Abnormal dreams: number”) (healthy subjects; multiple doses 1 mg, N = 9) was 1 (1). For the same compound, the “Burning sensation: number of adverse events (number of subjects)” value (from here on “Burning sensation: number”) (healthy subjects; multiple doses 1 mg, N = 9) was 1 (1), the “Constipation: number of adverse events (number of subjects)” value (“Constipation: number of adverse events” below) (healthy subjects; multiple doses 1 mg, N = 9) was 0 (0) and the “Dizziness: number of adverse events (number of subjects)” value (“Dizziness: number of adverse events” below) (healthy subjects; multiple doses 1 mg, N = 9) was 0 (0). For the same compound, the “Dysgeusia: number of adverse events (number of subjects)” value (“Dysgeusia: number of adverse events” for short) (healthy subjects; multiple doses 1 mg, N = 9) was 1 (1), the “Feces discoloured: number of adverse events (number of subjects)” value (from here on “Feces discoloured: number”) (healthy subjects; multiple doses 1 mg, N = 9) was 0 (0) and the “Headache: number of adverse events (number of subjects)” value (“Headache: number of adverse events” below) (healthy subjects; multiple doses 1 mg, N = 9) was 0 (0). The “Memory impairment: number of adverse events (number of subjects)” value (“Memory impairment: number” below) (healthy subjects; multiple doses 1 mg, N = 9) was 0 (0), the “Nightmare: number of adverse events (number of subjects)” value (shortened to “Nightmare: number of adverse events”) (healthy subjects; multiple doses 1 mg, N = 9) was 1 (1) and the “Post-lumbar puncture syndrome: number of adverse events (number of subjects)” value (shortened to “Post-lumbar puncture syndrome: number”) (healthy subjects; multiple doses 1 mg, N = 9) was 1 (1). For the same compound, the “Postural orthostatic tachycardia syndrome: number of adverse events (number of subjects)” value (healthy subjects; multiple doses 1 mg, N = 9) was 0 (0), the “Sunburn: number of adverse events (number of subjects)” value (“Sunburn: number of adverse events” for short) (healthy subjects; multiple doses 1 mg, N = 9) was 0 (0) and the “Abnormal dreams: number” value (healthy subjects; multiple doses 6 mg, N = 9) was 0 (0). The “Burning sensation: number” value (healthy subjects; multiple doses 6 mg, N = 9) was 0 (0), the “Constipation: number of adverse events” value (healthy subjects; multiple doses 6 mg, N = 9) was 1 (1) and the “Dizziness: number of adverse events” value (healthy subjects; multiple doses 6 mg, N = 9) was 0 (0). The “Dysgeusia: number of adverse events” value (healthy subjects; multiple doses 6 mg, N = 9) was 0 (0), the “Feces discoloured: number” value (healthy subjects; multiple doses 6 mg, N = 9) was 2 (2) and the “Headache: number of adverse events” value (healthy subjects; multiple doses 6 mg, N = 9) was 0 (0). For the same compound, the “Memory impairment: number” value (healthy subjects; multiple doses 6 mg, N = 9) was 0 (0), the “Nightmare: number of adverse events” value (healthy subjects; multiple doses 6 mg, N = 9) was 0 (0) and the “Post-lumbar puncture syndrome: number” value (healthy subjects; multiple doses 6 mg, N = 9) was 0 (0). For the same compound, the “Postural orthostatic tachycardia syndrome: number of adverse events (number of subjects)” value (healthy subjects; multiple doses 6 mg, N = 9) was 0 (0), the “Sunburn: number of adverse events” value (healthy subjects; multiple doses 6 mg, N = 9) was 0 (0) and the “Abnormal dreams: number” value (healthy subjects; multiple doses 26 mg, n = 9) was 0 (0). For the same compound, the “Burning sensation: number” value (healthy subjects; multiple doses 26 mg, n = 9) was 0 (0), the “Constipation: number of adverse events” value (healthy subjects; multiple doses 26 mg, n = 9) was 0 (0) and the “Dizziness: number of adverse events” value (healthy subjects; multiple doses 26 mg, n = 9) was 2 (2). For the same compound, the “Dysgeusia: number of adverse events” value (healthy subjects; multiple doses 26 mg, n = 9) was 0 (0), the “Feces discoloured: number” value (healthy subjects; multiple doses 26 mg, n = 9) was 9 (9) and the “Headache: number of adverse events” value (healthy subjects; multiple doses 26 mg, n = 9) was 0 (0). The “Memory impairment: number” value (healthy subjects; multiple doses 26 mg, n = 9) was 1 (1), the “Nightmare: number of adverse events” value (healthy subjects; multiple doses 26 mg, n = 9) was 0 (0) and the “Post-lumbar puncture syndrome: number” value (healthy subjects; multiple doses 26 mg, n = 9) was 0 (0). For the same compound, the “Postural orthostatic tachycardia syndrome: number of adverse events (number of subjects)” value (healthy subjects; multiple doses 26 mg, n = 9) was 1 (1), the “Sunburn: number of adverse events” value (healthy subjects; multiple doses 26 mg, n = 9) was 0 (0) and the serious adverse events (healthy subjects; up to a single dose of 45 mg or multiple doses of 26 mg) was “no serious adverse events”. The “time CSF Aβ1-x remained significantly suppressed after dosing” value [4] was 24 h, the “maximal reduction of CSF Aβ1-x” value ([4]; 9 h time point) was about 80% and the “reduction of plasma Aβ1-x” value ([4]; 48 h time point) was “approximately 40%”. For the same compound, the “suppression of plasma Aβ1-x levels” value ([4]; by 2 h after dosing, vs baseline) was “up to 80%”.
